# High-throughput results deposited in PubChem by Sanford-Burnham Center for Chemical Genomics.
# Only some compounds are listed: those with a hit (about 0.72% of all), similar ones and a draw of the others.
# mIAP act: activators of mouse IAP, primary screen, biochemical, luminescence, uHTS. intestinal alkaline phosphatase [Mus musculus]. AID 2805, 2010. activation factor at 10 µM. muIAP, CDP-Star luminescence, 30 min; active compounds read high; 1 = vehicle-only enzyme signal, 0 = enzyme-free wells. 330,000 tested, 0.24% active;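 active = activation factor of at least 2 at 20 µM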
#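 Assay system: mouse IAP enzyme / Compound: DMSO-dissolved test compounds / Timing: 30 min, room temperature / Measured by: luminescence from enzymatic CDP-Star hydrolysis / Control set: DMSO-only wells, enzyme-free buffer wells as negative control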
# hIAP activ: human IAP activators, primary screen, biochemical, luminescence, uHTS | activation factor at 10 µM | purified human IAP, CDP-Star luminescence, 30 min; active compounds read high; 1 = vehicle-only enzyme, 0 = enzyme-free background | Intestinal-type alkaline phosphatase (Homo sapiens), P09923 | 330,000 tested, 0.16% active | AID 2524, 2010;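 active = activation factor of the enzyme at least 2-fold when tested at 20 µM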
# Target sequence (P09923 whole entry, looked up): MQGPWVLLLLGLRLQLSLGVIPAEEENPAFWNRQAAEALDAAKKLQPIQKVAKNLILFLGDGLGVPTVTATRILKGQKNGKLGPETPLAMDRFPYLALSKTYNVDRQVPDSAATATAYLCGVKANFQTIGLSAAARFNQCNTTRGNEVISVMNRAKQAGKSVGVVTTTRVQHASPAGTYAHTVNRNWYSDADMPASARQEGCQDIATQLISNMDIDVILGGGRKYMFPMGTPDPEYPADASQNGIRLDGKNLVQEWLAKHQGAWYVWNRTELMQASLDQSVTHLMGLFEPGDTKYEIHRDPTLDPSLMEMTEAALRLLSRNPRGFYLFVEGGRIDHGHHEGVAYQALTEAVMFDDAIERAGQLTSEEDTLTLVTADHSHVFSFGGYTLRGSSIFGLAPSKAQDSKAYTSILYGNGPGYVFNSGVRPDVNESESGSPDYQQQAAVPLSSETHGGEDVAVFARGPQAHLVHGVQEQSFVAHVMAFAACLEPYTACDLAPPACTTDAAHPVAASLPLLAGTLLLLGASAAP
# hIAP block: human IAP inhibitors, primary screen, biochemical, luminescence, uHTS | Intestinal-type alkaline phosphatase (Homo sapiens), P09923 | purified IAP, CDP-Star luminescence, 30 min | inhibition, % at 10 µM | AID 2544, 2010 | 330,000 tested, 0.12% active;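 active = inhibition reaching a set limit with compound at 10 µM in the primary screen, cut at about 35% in these data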;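 note: plate controls were DMSO wells with enzyme for no effect and no-enzyme buffer wells for full effect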
# bIAP inh: bovine intestinal alkaline phosphatase inhibitors, primary screen, selectivity assay for TNAP inhibitor project, biochemical, bovine IAP, CDP-star luminescence. alkaline phosphatase, intestinal [Bos taurus]. purified bovine IAP, 30 min. inhibition, % at 20 µM. 190,000 tested, under 10 active. AID 1019, 2008;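 active = over 50% inhibition of intestinal alkaline phosphatase at 20 µM in the single-dose screen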
#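 System: Purified bovine intestinal alkaline phosphatase (IAP) enzyme | Input: IAP diluted 1/65,000,000 in the well | Also added: CDP-star chemiluminescent phosphatase substrate, 30 µM final | Dosing: 20 µM single dose | Times: Enzyme reaction for 30 min at room temperature | Detection: Luminescence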
# mIAP inh: inhibitors of mouse IAP, primary screen, biochemical, luminescence, uHTS; AID 2806, 2010; inhibition, % at 10 µM; purified mouse IAP, CDP-Star luminescence, 30 min; 330,000 tested, 0.2% active;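 active = inhibition of at least 40% at 10 µM in the primary screen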;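 note: plate controls were DMSO with enzyme for no effect and no enzyme wells for full effect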
# bIAP act: bovine intestinal alkaline phosphatase activators, primary screen, biochemical, bovine IAP, CDP-star luminescence; purified bovine IAP, 30 min; active compounds read high; fold of DMSO-control signal, blank-subtracted; activation factor at 20 µM; 200,000 tested, 0.17% active;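 active = activation factor of 2 or more at 20 µM, a signal rise over negative controls twice the positive control's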
# mIAP inh conf: inhibitors of mouse IAP, confirmation, biochemical, luminescence, single concentration; purified mouse IAP, CDP-Star luminescence, 30 min; AID 434971, 2010; shares compounds with mIAP inh; 11,000 tested, 4.7% active; inhibition, % at 10 µM;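 active = inhibition of at least 40% at 10 µM in either of the two replicates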;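 note: plate controls were DMSO wells with enzyme for no effect and buffer wells lacking enzyme for full effect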
# An asterisk follows results filed as active; . = no result shown.
SMILES,mIAP act,hIAP activ,hIAP block,bIAP inh,mIAP inh,bIAP act,mIAP inh conf
CCN1C(=O)C(=Cc2ccc(C)s2)C(=O)N(CC)C1=S,0.89,0.91,9,13,11,0.9,.
NS(=O)(=O)c1ccc(-c2ccc(C=C3C(=O)NC(=S)NC3=O)o2)cc1,0.22,0.93,7,.,78*,.,72*
O=C1NC(=S)NC(=O)C1=Cc1ccc(Br)s1,0.4,1.1,-6,.,60*,.,76*
CCOC(=O)C1(CCOc2ccccc2)CCN(Cc2ccc(C)s2)CC1,1.1,1.2,-18,-4,-12,1,.
O=C1/C(=C/c2ccncc2)N2CCC1CC2,0.98,0.94,6,-1,2,1,.
O=C1/C(=C/c2ccccc2Cl)N2CCC1CC2,1,1.1,-6,.,-4,.,.
Cc1ccc(CN2C3CCCC2CC(NC(=S)NCc2ccccc2)C3)cc1 (stereo unspecified),4.5*,2,-100,-320,-353,4.2*,-188
